In paper PMC3169012 (European journal of pharmacology, 2011):
“Also recorded” adds a separate entry of the source. Positions of bridges follow the written chain, without caps; N, C: chain ends. No end group written: not given here.

Assays:
[1] = tested on: mock transfected RBL-2H3 cells; assay: Degranulation of mock transfected RBL-2H3 cells; type: cell-based, rat; settings: C3a 100 nM, peptides 1 µM, compound 48/80 100 ng/ml or antigen DNP-BSA 30 ng/ml, 30 min, representative of 3 experiments
Method in brief: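 Rat RBL-2H3 cells, grown in DMEM with 10% FBS and mock-transfected, were seeded at 5 × 10^4 per well and sensitised with anti-DNP IgE (1 µg/ml, 16 h). After washing, they were challenged 30 min in 0.1% BSA buffer with test agents or DNP-BSA antigen. Supernatant β-hexosaminidase was assayed with 1 mM p-nitrophenyl-N-acetyl-β-D-glucosamine (1.5 h, 37°C) at A405, relative to a 0.1% Triton X-100 lysate. Data are representative of 3 experiments.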

HA-tagged human MrgX1 = assay: Degranulation of RBL-2H3 cells stably expressing MrgX1; type: cell-based; settings: RBL-2H3 expressing MrgX1; for degranulation: peptides 1 µM, compound 48/80 100 ng/ml or antigen DNP-BSA 30 ng/ml, 30 min, representative of 3 experiments
HA-tagged human MrgX2 = assay: Degranulation of RBL-2H3 cells stably expressing MrgX2; type: cell-based; settings: RBL-2H3 expressing MrgX2; for degranulation: peptides 1 µM, compound 48/80 100 ng/ml or antigen DNP-BSA 30 ng/ml, 30 min, representative of 3 experiments
Method in brief: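 RBL-2H3 cells were nucleofected with HA-tagged receptor plasmid, selected in G418 (1mg/ml) and sorted by anti-HA staining for equivalent expression. 5 × 10^4 cells were primed overnight with mouse anti-DNP IgE (1 µg/ml), washed and stimulated 30 min in 0.1% BSA buffer. Supernatant β-hexosaminidase was read with 1 mM p-nitrophenyl-N-acetyl-β-D-glucosamine (1.5 h, 37°C), stopped with carbonate buffer, A405, as percent of Triton X-100 lysate total.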

LAD2 mast cells [2] = assay: Degranulation; type: cell-based, human; settings: 30 min, β-hexosaminidase release; for degranulation: different concentrations, 3 – 4 experiments
Method in brief: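 LAD2 cells, kept in StemPro-34 with 100 ng/ml SCF, were seeded at 5 × 10^3 per well overnight with human IgE (1 µg/ml). After washing, they were exposed for 30 min to graded test-compound concentrations in buffer with 0.1% BSA. Released β-hexosaminidase was assayed with 1 mM p-nitrophenyl-N-acetyl-β-D-glucosamine (1.5 h, 37°C), stopped with 0.1 M Na2CO3/NaHCO3, and read at A405. Values are percent of the 0.1% Triton X-100 lysate total, mean ± S.E.M of 3–4 experiments.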

HMC-1 cells [3] = assay: Ca^2+ mobilization in HMC-1 cells; type: cell-based, human; settings: representative of 3 experiments; for intracellular Ca^2+ mobilization: indo-1 AM, 355/410 nm, C3a 10 nM, E7 1 µM, E7S 1 µM, compound 48/80 1 µg/ml
Method in brief: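 HMC-1 cells were grown in IMDM with 10% FCS, 2 mM L-glutamine, penicillin and streptomycin. Cells at 1 × 10^6/ml were loaded with 1 µM indo-1 AM plus 1 µM pluronic F-127 for 30 min at room temperature, then washed and resuspended in HEPES-buffered saline. Stimuli were added sequentially at marked times: C3a 10 nM, test peptide 1 µM, test secretagogue 1 µg/ml. Fluorescence was read at excitation 355 nm and emission 410 nm.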

LAD2 mast cells [4] = assay: Ca^2+ mobilization in LAD2 mast cells; type: cell-based, human; settings: indo-1 AM, C3a 10 nM, E7 1 µM, representative of 3 experiments; for intracellular Ca^2+ mobilization: 355/410 nm, E7S 1 µM, compound 48/80 1 µg/ml
Method in brief: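 LAD2 cells were kept in StemPro-34 with supplements, 2 mM L-glutamine, penicillin, streptomycin and 100 ng/ml SCF, hemi-depleted weekly. Cells at 0.2 × 10^6/ml were loaded with 1 µM indo-1 AM plus 1 µM pluronic F-127 for 30 min at room temperature, washed and resuspended in HEPES-buffered saline. C3a (10 nM) or test peptide (1 µM) was added at marked times. Fluorescence was read at excitation 355 nm and emission 410 nm.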

[5] = tested on: CD34^+-derived human mast cells; assay: Degranulation; type: cell-based; settings: 30 min, E7 or E7S 1 µM, 3 – 4 experiments
Method in brief: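 Primary mast cells were grown 7–10 weeks from human CD34+ progenitors in StemPro-34 with SCF and IL-6 (100 ng/ml each), plus IL-3 (30 ng/ml) in the first week only. Cells (5 × 10^3 per well) were primed overnight with human IgE (1 µg/ml), washed, and stimulated 30 min in 0.1% BSA buffer with test peptides at 100 nM or 1 µM. β-Hexosaminidase release was measured at 405 nm and expressed as percent of lysate total, mean ± S.E.M of 3–4 experiments.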

MrgX2 [6] = settings: 2003, cited from earlier work; for structural requirement for MrgX2 activation: ref Robas et al.
[7] = tested on: peripheral blood CD34^+ cell-derived mast cells; settings: ref Fukuoka et al., 2008, Lappalainen et al., 2007, Oskeritzian et al., 2005, Venkatesha et al., Woolhiser et al., 2004; cited from earlier work
[8] = tested on: rat basophilic leukemia, RBL-2H3 cells; settings: ref Erdei et al., 2004, Soruri et al., 2008; cited from earlier work
[9] = tested on: bone marrow-derived mast cells; settings: ref Erdei et al., 2004, Soruri et al., 2008; cited from earlier work
mast cell = settings: ref Hartmann et al., 1997; Nilsson et al., 1996; cited from earlier work
HMC-1 cells [10] = settings: ref Ahamed et al., 2004, Ali et al., 2000; cited from earlier work
[11] = ref Lu et al., 1984; cited from earlier work
C5a receptor = settings: ref Subramanian, 2011; cited from earlier work
MrgX2 [12] = settings: requires tryptophan and a positively charged residue; ref Subramanian, 2011; cited from earlier work
MrgX1 = settings: ref Lembo et al., 2002; Robas et al., 2003; cited from earlier work
guinea pig platelet = settings: ref Ember et al., 1991; cited from earlier work
C3a receptor [13] = settings: guinea pig ileum, C3a versus C5a; ref Ember et al., 1991; cited from earlier work
C3a receptor [14] = settings: versus C3a receptor agonist peptide (C3aP), ref Ember et al., 1991; cited from earlier work
guinea pig skin = settings: ref Ember et al., 1991; cited from earlier work

With “antigen: antigen (DNP-BSA, 30 ng/ml) on anti-DNP specific IgE-primed cells” the degranulation [1] was “responded to antigen for degranulation”, the degranulation (HA-tagged human MrgX1) was “responded to antigen for degranulation” and the degranulation (HA-tagged human MrgX2) was “responded to antigen for degranulation”.

With LRAGSRYKKWALKWG [E7S] the degranulation (LAD2 mast cells [2]) was “also induced mast cell degranulation in a dose-dependent manner”, the “intracellular Ca^2+ mobilization” value (HMC-1 cells [3]) was “did not initiate Ca^2+ responses in this cell line” and the “intracellular Ca^2+ mobilization” value (LAD2 mast cells [4]) was “induced robust and sustained Ca^2+ responses in LAD2 mast cells”. The “degranulation of primary mast cells” value [5] was “these peptides induced degranulation in primary mast cells” and the degranulation (HA-tagged human MrgX2) was “responded to CST, E7, E7S and compound 48/80”.

For “Pro-[Cys-Lys-Asn-Phe-Phe-Trp-Lys-Thr-Phe-Ser-Ser-Cys]-Lys (disulfide) (PCKNFFWKTFSSCK; disulfide 2-13) [CST, Cortistatin-14]”, the “ligand of MrgX2” value (MrgX2 [6]; ref Lembo et al., 2002, Robas et al.) is listed as “Ligands for MrgX1 and MrgX2 have been identified”, the “structural requirement for MrgX2 activation” value (MrgX2 [6]) is listed as “both the N-terminal proline and the C-terminal lysine are required for MrgX2 activation” and the degranulation (HA-tagged human MrgX2) is listed as “responded to CST, E7, E7S and compound 48/80”.

For cortistatin-17 [CST-17], the “structural requirement for MrgX2 activation” value (MrgX2 [6]) is listed as “both the N-terminal proline and the C-terminal lysine are required for MrgX2 activation”.

For “C3a: purified human anaphylatoxin C3a, from Complement Technology”, the degranulation (LAD2 mast cells [2]) is given as “induced Ca^2+ mobilization and degranulation in a differentiated human mast cell line, LAD2; also recorded: induced a dose-dependent degranulation of LAD2 mast cells”, the degranulation [7] is given as “induces degranulation” and the “degranulation by C3a” value (HA-tagged human MrgX1; C3a (1 µM) in text) is given as “did not activate RBL-2H3 cells expressing MrgX1 or MrgX2; also recorded: at concentrations up to 1 µM did not induce degranulation in cells expressing either human MrgX1 or MrgX2”. The degranulation [8] was “does not induce degranulation”, the “Ca^2+ response to C3a added after E7S or compound 48/80” value (HMC-1 cells [3]; C3a 10 nM as second stimulus) was “fully responsive to C3a” and the “intracellular Ca^2+ mobilization” value (HMC-1 cells [3]) was “caused Ca^2+ mobilization in an immature mast cell line, HMC-1; also recorded: induced Ca^2+ mobilization of similar magnitude and duration in HMC-1 cells”. The degranulation [9] was “does not induce degranulation”, the “intracellular Ca^2+ mobilization” value (LAD2 mast cells [4]) was “induced Ca^2+ mobilization; also recorded: induced rapid Ca^2+ responses in LAD2 cells which peaked within seconds after stimulation” and the “duration/magnitude of Ca^2+ response, C3a versus E7” value (LAD2 mast cells [4]) was “markedly reduced”. The “mast cell chemoattractant activity” value (mast cell) was “one of the most potent mast cell chemoattractants known”, the “Ca^2+ mobilization” value (HMC-1 cells [10]) was “responds to C3a for a transient Ca^2+ mobilization” and the “degranulation by C3a” value (HA-tagged human MrgX2; C3a (1 µM) in text) was “did not activate RBL-2H3 cells expressing MrgX1 or MrgX2; also recorded: at concentrations up to 1 µM did not induce degranulation in cells expressing either human MrgX1 or MrgX2”.

In the case of NYITELRRQHARASHLGLAR [C3aP], the “biological potency compared with natural C3a” value [11] is listed as “expresses biological potency equal to natural C3a”, the degranulation (LAD2 mast cells [2]) is listed as “as with LAD2 cells, these peptides induced degranulation” and the “degranulation of primary mast cells” value [5] is listed as “these peptides induced degranulation in primary mast cells”.

In the case of PMX-53, the C5a receptor antagonism (C5a receptor) is listed as “potent C5a receptor antagonist” and the “activation of human mast cells via MrgX2” value (MrgX2 [12]) is listed as “activates human mast cells via MrgX2”.

In the case of “Tyr-Gly-Gly-Phe-Met-Arg-Arg-Val-Gly-Arg-Pro-Glu-Trp-Trp-Met-Asp-Tyr-Gln-Lys-Arg-Tyr-Gly [BAM-22P, Bovine Adrenal Medulla Docosapeptide]”, the “ligand of MrgX1” value (MrgX1) is given as “Ligands for MrgX1 and MrgX2 have been identified” and the degranulation (HA-tagged human MrgX1) is given as “responded only to BAM-22P and compound 48/80 for degranulation”.

In the case of WWGKKYRASKLGLAR [E7], the “increase in guinea pig platelet aggregation activity compared to C3aP” value (guinea pig platelet) is listed as ~ 1500%, the “potency for mast cell degranulation compared with C3a” value (LAD2 mast cells [2]) is listed as “its potency for mast cell degranulation was lower than that of C3a” and the degranulation (LAD2 mast cells [2]) is listed as “induced Ca^2+ mobilization and degranulation in a differentiated human mast cell line, LAD2; also recorded: induced a dose-dependent increase in degranulation in LAD2 mast cells”. The “cross-desensitization of ileum contraction” value (C3a receptor [13]) was “cross-desensitized the ability of C3a but not C5a to induce guinea pig ileum contraction”, the “potency relative to C3aP in guinea pigs” value (C3a receptor [14]) was 12 –15 fold and the “intracellular Ca^2+ mobilization” value (HMC-1 cells [3]) was “caused Ca^2+ mobilization in an immature mast cell line, HMC-1; also recorded: induced Ca^2+ mobilization of similar magnitude and duration in HMC-1 cells”. For the same substance, the “intracellular Ca^2+ mobilization” value (LAD2 mast cells [4]) was “induced Ca^2+ mobilization; also recorded: induced rapid Ca^2+ responses in LAD2 cells which peaked within seconds after stimulation”, the “duration/magnitude of Ca^2+ response, C3a versus E7” value (LAD2 mast cells [4]) was “prominent and sustained response” and the “concentrations required to induce vascular permeability compared to C3aP” value (guinea pig skin) was “much lower concentrations of E7 were required to induce vascular permeability in guinea pig skin”. The “degranulation of primary mast cells” value [5] was “these peptides induced degranulation in primary mast cells” and the degranulation (HA-tagged human MrgX2) was “activated RBL-2H3 cells expressing MrgX2; also recorded: responded to CST, E7, E7S and compound 48/80”.
